Experimental data reported in ChEMBL document CHEMBL1800059, “Spiroindane based amides as potent and selective MC4R agonists for the treatment of obesity” (Bioorg Med Chem Lett, 2010).
Calls of active or inactive are those of the source. No cut-off for these calls is given here.

Columns and labels:
Melanocortin receptor 4 [1] = molecular target: T1, Melanocortin receptor 4 (Homo sapiens, UniProt P32245); assay: Agonist activity at human MC4R expressed in CHO cells assessed as increase of alpha-MSH-stimulated cAMP release pretreated for 10 mins before alpha-MSH challenge measured after 40 mins relative to alpha-MSH; type: functional, cell-based
T1 sequence (P32245 whole entry): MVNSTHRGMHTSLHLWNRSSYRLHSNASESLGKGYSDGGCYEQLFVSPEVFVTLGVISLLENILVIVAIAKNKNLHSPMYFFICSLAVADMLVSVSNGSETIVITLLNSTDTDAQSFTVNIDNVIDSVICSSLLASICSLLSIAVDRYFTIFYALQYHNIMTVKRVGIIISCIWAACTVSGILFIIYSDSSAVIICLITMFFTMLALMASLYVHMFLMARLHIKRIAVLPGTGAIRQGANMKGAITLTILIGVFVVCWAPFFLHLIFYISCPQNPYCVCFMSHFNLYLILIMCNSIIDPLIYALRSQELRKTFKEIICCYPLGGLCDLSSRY
How it was run: (§1)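 Each value is the mean of at least three repeat measurements. Functional read-outs give EC50 with % maximal activation.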

[2] = Agonist activity at human MC1bR expressed in CHO cells assessed as increase of alpha-MSH-stimulated cAMP release pretreated for 10 mins before alpha-MSH challenge measured after 40 mins relative to alpha-MSH; type: functional; how it was run: as §1
[3] = Clearance in Sprague-Dawley rat at 1 mg/kg, iv and 4 mg/kg, po; type: ADME, organism-based; settings: in vivo
Melanocortin receptor 4 [4] = molecular target: T1, Melanocortin receptor 4; assay: Displacement of [125I]-NDP-R-MSH from human MC4R expressed in CHO cells after 1.5 hrs by scintillation counting; type: cell-based; how it was run: as §1
[5] = Volume of distribution at steady state in Sprague-Dawley rat at 1 mg/kg, iv and 4 mg/kg, po; type: ADME, organism-based; settings: in vivo, read-out: Vdss
Melanocortin receptor 4 [6] = molecular target: T1, Melanocortin receptor 4; assay: Agonist activity at human MC4R expressed in CHO cells assessed as increase of alpha-MSH-stimulated cAMP release pretreated for 10 mins before alpha-MSH challenge measured after 40 mins; type: functional, cell-based; how it was run: as §1
[7] = Half life in Sprague-Dawley rat at 1 mg/kg, iv and 4 mg/kg, po; type: ADME, organism-based; settings: in vivo
[8] = Agonist activity at human MC1bR expressed in CHO cells assessed as increase of alpha-MSH-stimulated cAMP release pretreated for 10 mins before alpha-MSH challenge measured after 40 mins; type: functional, cell-based; how it was run: as §1
[9] = Oral bioavailability in Sprague-Dawley rat at 4 mg/kg; type: ADME, organism-based; settings: in vivo
Rattus norvegicus [10] = assay: Dose-normalized AUC in Sprague-Dawley rat at 1 mg/kg, iv and 4 mg/kg, po; type: ADME, organism-based; settings: in vivo
Rattus norvegicus [11] = assay: Antiobesity activity in wild type 14 days diet-induced obese rat model assessed as reduction in body weight at 10 mg/kg, po BID; type: functional, organism-based; set-up: dose 10 mg/kg
Rattus norvegicus [12] = assay: Antiobesity activity in wild type 14 days diet-induced obese rat model assessed as reduction in body weight at 6 mg/kg, po BID; type: functional, organism-based; set-up: dose 6 mg/kg
How it was run: (§2)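 Diet-induced obese rats were dosed orally twice daily for 14 days at 2, 6 or 20 mpk. Vehicle and orally dosed positive-control groups were included. Body weight was recorded daily and expressed as change in grams.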

Mus musculus [13] = assay: Antiobesity activity in MC4R/3R knockout diet-induced obese mouse model assessed as reduction in body weight at 10 mg/kg, po; type: functional, organism-based; set-up: dose 10 mg/kg
How it was run: (§3)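 Wild-type and MC4R/3R knockout mice received a single oral dose of 10 mg/kg, with a vehicle-dosed group for each genotype. Food intake and body weight change were measured against vehicle.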

Mus musculus [14] = assay: Antiobesity activity in MC4R/3R knockout diet-induced obese mouse model assessed as reduction in food intake at 10 mg/kg, po; type: functional, organism-based; set-up: dose 10 mg/kg; how it was run: as §3
Rattus norvegicus [15] = assay: Antiobesity activity in wild type 14 days diet-induced obese rat model assessed as reduction in body weight at 20 mg/kg, po BID; type: functional, organism-based; set-up: dose 20 mg/kg; how it was run: as §2
Mus musculus [16] = assay: Antiobesity activity in wild type diet-induced obese mouse model assessed as reduction in body weight at 10 mg/kg, po; type: functional, organism-based; set-up: dose 10 mg/kg; how it was run: as §3
Melanocortin receptor 3 = Melanocortin receptor 3 (Mus musculus, UniProt P33033); assay: Agonist activity at mouse MC3 receptor; type: functional
Sequence of Melanocortin receptor 3 (P33033 whole entry): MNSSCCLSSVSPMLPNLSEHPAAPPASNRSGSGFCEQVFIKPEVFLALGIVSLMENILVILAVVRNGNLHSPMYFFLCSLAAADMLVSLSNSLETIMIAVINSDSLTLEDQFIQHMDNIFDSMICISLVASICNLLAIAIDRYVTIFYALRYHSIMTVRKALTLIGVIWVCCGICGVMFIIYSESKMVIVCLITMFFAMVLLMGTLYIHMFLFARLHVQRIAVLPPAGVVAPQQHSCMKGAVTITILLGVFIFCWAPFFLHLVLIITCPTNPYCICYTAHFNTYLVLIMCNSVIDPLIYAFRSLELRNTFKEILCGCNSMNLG

Mus musculus [17] = assay: Antiobesity activity in wild type diet-induced obese mouse model assessed as reduction in food intake at 10 mg/kg, po; type: functional, organism-based; set-up: dose 10 mg/kg; how it was run: as §3

| Activity (Melanocortin receptor 4 [1]) [%] | clearance [3] [mL/min/kg] | IC50 (Melanocortin receptor 4 [4]) [nM] | Vd [5] [L/kg] | EC50 (Melanocortin receptor 4 [6]) [nM] | half-life [7] [h] | EC50 [8] [nM] | bioavailability [9] [%] | AUC/dose (Rattus norvegicus [10]) [µM·h/mg/kg] | EC50 (Melanocortin receptor 3) [nM] | SMILES | Activity [2] [%] | Activity (Rattus norvegicus [11]) | Activity (Rattus norvegicus [12]) | Activity (Mus musculus [13]) | Activity (Mus musculus [14]) | Activity (Rattus norvegicus [15]) | Activity (Mus musculus [16]) | Activity (Mus musculus [17]) |
| --- | --- | --- | --- | --- | --- | --- | --- | --- | --- | --- | --- | --- | --- | --- | --- | --- | --- | --- |
| 108 | 17.2 | 0.71 | 6.95 | 0.87 | 5.14 | 255 | 24 | 0.39 |  | Cc1cc2c(cc1Cl)C1(CCN(C(=O)[C@@H]3CN(C(C)(C)C)C[C@H]3c3ccc(F)cc3F)CC1)C[C@@H]2C(C)(C)C(=O)N(C)C | 92 |  |  |  |  |  |  |  |
| 97 |  |  |  |  |  |  |  |  |  | CC[C@H](NC(C)=O)c1cc(Cl)ccc1C1CCN(C(=O)[C@@H]2CN(C(C)(C)C)C[C@H]2c2ccc(F)cc2F)CC1 |  | Active |  |  |  |  |  |  |
| 112 | 9.1 | 8.5 | 10.4 | 2.1 | 15.1 | 494 | 22 | 0.83 |  | CC(=O)N(C)C(C)(C)[C@@H]1CC2(CCN(C(=O)[C@@H]3CN(C(C)(C)C)C[C@H]3c3ccc(F)cc3F)CC2)c2cc(Cl)c(C)cc21 | 35 |  |  |  |  |  |  |  |
| 109 |  |  |  | 4.6 |  | 1020 |  |  | 1700 | CC(=O)NC(C)(C)[C@@H]1CC2(CCN(C(=O)[C@@H]3CN(C(C)(C)C)C[C@H]3c3ccc(F)cc3F)CC2)c2cc(Cl)c(C)cc21 | 25 |  | Active | inactive | inactive | Active | Active | Active |
